Consider two molecules from publication PMC3076580 (Investigational New Drugs, 2010).

As usually defined, the IC50 is the point on the concentration scale where inhibition reaches its midpoint.

Each structure is given as a SMILES string. Where only a bound is given, the exact number is not on record here.

The target of data set [1] is purified deoxycytidine deaminase (dCDA) (Homo sapiens, UniProt P32320). Briefly: Deoxycytidine deaminase activity. As to conditions: 37°C; for deamination as substrate of dCDA: 500 μM substrate, no inhibitor. It counts as biochemical. Summed up: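 Purified dCDA (source not stated) run at 37°C with 500 μM dCyd or gemcitabine as substrate and 500 μM competing compound. Every run included a blank (no substrate or inhibitor) and a substrate-only control. Stopped after 15 or 25 min with 40% w/v TCA, then neutralised with trioctylamine/trichlorotrifluoroethane […]. Substrates and the deoxyuridine or difluorodeoxyuridine products measured by reversed-phase HPLC. Unpaired t-test.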
purified deoxycytidine deaminase (dCDA), sequence (P32320 whole entry): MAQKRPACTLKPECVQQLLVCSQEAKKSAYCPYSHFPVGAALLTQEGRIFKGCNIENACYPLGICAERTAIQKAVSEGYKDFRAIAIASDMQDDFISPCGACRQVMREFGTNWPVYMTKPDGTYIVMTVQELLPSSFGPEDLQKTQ

For data set [2], the system named is MA-11 breast cancer xenograft. Kind of data set: Xenograft testing, ip. It is filed as in vivo, nude mice. Conditions: MA-11, ip at MTD. Summed up: (§1)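 Female BALB/c nude mice anaesthetised with propanidid 5 mg/10 g ip. Tumour fragments (~2 mm cubes) implanted sc in each flank. Treatment started at minimum diameter 4 mm (32 mm3): liposomal test compound or gemcitabine ip q3dx5 at MTD. RTV = Vx/V0 ×100, group median. T/C = treated/control RTV ×100; SGD counts doubling times gained. Deaths within 2 weeks after the last dose counted as toxic. Mann–Whitney U, p<0.05.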

Another data set has as its system MOLT4/C8 cells. Kind of data set: Growth inhibition with or without nucleoside transport inhibitors. It counts as cell-based. Conditions: Homo sapiens. The procedure, abridged:
(§2)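 Cells grown in suspension in RPMI-1640-based medium and plated at 2.5.105 cells/ml. NBMPR (100 μM) or dipyridamole (4 μg/ml) was present or absent, with serial dilutions of test compound or gemcitabine. Cells counted after 72 h. Growth set relative to plated cells (0%) and untreated 72 h cells (100%). IC50 read from a straight-line interpolated curve.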

The subject of data set [3] is AG6000 cells (gemcitabine resistant A2780 variant, dCK deficient). Briefly: Growth inhibition, SRB assay, 72 h exposure. It counts as cell-based. Conditions: Homo sapiens, AG6000, 72 h. The procedure, abridged:
(§3)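 Monolayer cells seeded on day 1 at 6,000 (A2780), 18,000 (AG6000) or 8,000 (C26-G) cells/well. Drug dilutions added on day 2, final 2.10−10 to […], from a 20 mM DMSO stock (DMSO ≤1%). After 72 h, fixed with ice-cold TCA for 60 min and stained with sulforhodamine B. Relative growth taken from OD versus control wells. IC50 interpolated from straight-line curves.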

A further data set relates to THX cells. Kind of data set: Growth inhibition with or without nucleoside transport inhibitors. It counts as cell-based, human. As to conditions: for IC50: Homo sapiens. Summed up:
as §2

The subject of a further data set is C26-A cells. Kind of data set: Growth inhibition, SRB assay, 72 h exposure. As to conditions: Mus musculus. It counts as cell-based, murine. Background: In SRB staining, fixed cells bind dye roughly in proportion to their protein.
Data set [4] deals with PANC-1 pancreatic cancer xenograft. Briefly: Xenograft testing, ip. Conditions: PANC-1, ip every third day for five doses at MTD. It counts as in vivo, nude mice. The procedure, abridged:
as §1

For another data set, the system named is A2780 cells. Briefly: Growth inhibition, SRB assay, 72 h exposure. It is filed as cell-based. As to conditions: Homo sapiens, A2780, 72 h. Summed up:
as §3

For data set [5], the system named is MiaPaCa-2 pancreatic cancer xenograft. Kind of data set: Xenograft testing, ip. It is filed as in vivo, nude mice. Conditions: MiaPaCa-2, ip every third day for five doses at MTD. Summed up: as §1
Data set [6] deals with L4A6 cells (cytarabine resistant L1210 variant). Briefly: Growth inhibition, cell counting, 72 h exposure. It counts as cell-based, murine. Conditions: Mus musculus, L1210, 72 h. Summed up: (§4)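 Suspension cells in RPMI-1640 with 10% FCS. L5/L4A6 medium had 60 μM 2-mercaptoethanol and 250 ng/ml gentamicin; BCLO had 3.2 mM glutamine and gentamicin; Bara-C had 5% FCS plus 5% rat serum. Seeding: 50,000 (L5), 100,000 (L4A6), 150,000 (BCLO) or 175,000 (Bara-C) cells/well. Drug (final 2.10−10 to 10−3 M) added at plating; counted at 72 h. IC50 interpolated against 0%/100% controls.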

A further data set deals with MOLT4 cells. Briefly: Growth inhibition with or without nucleoside transport inhibitors. It counts as cell-based, human. Conditions: for IC50: Homo sapiens. Summed up:
as §2

The test system of data set [7] is C26-G cells (gemcitabine resistant). Briefly: Growth inhibition, SRB assay, 72 h exposure. It is filed as cell-based, murine. As to conditions: Mus musculus. Summed up:
as §3

In data set [8] the test system is THX malignant melanoma xenograft. Briefly: Xenograft testing, ip. It counts as in vivo, nude mice. Conditions: ip every third day for five doses at MTD. The procedure, abridged: as §1
In a further data set the test system is L1210/L5 cells. Briefly: Growth inhibition, cell counting, 72 h exposure. It is filed as cell-based, murine. Conditions: Mus musculus, L1210, 72 h. The procedure, abridged:
as §4

Data set [9] concerns H-146 small cell lung cancer xenograft. Briefly: Xenograft testing, ip. It counts as in vivo, nude mice. Conditions: H-146, ip at MTD. Summed up: as §1
The next data set relates to LOX cells. Kind of data set: Growth inhibition with or without nucleoside transport inhibitors. It is filed as cell-based. Conditions: Homo sapiens. The procedure, abridged: as §2
Data set [10] deals with TAX II-1 malignant fibrous histiocytoma xenograft. Briefly: Xenograft testing, ip. It is filed as in vivo, nude mice. Conditions: TAX II-1, ip at MTD. Summed up:
as §1

Data set [11] has as its system human colon cancer xenograft Co6044. Briefly: Xenograft testing, oral. It counts as in vivo, nude mice.
[12] abbreviates: Co6044, oral, days 1, 4 and 7, 20 mg/kg.
Setting [13] is: Co6044, oral, days 1, 4 and 7, 40 mg/kg.

Take `Nc1ccn([C@H]2C[C@H](O)[C@@H](CO)O2)c(=O)n1` [dCyd, deoxycytidine]: in [1], the “deamination as substrate of dCDA” value is listed as 312 pmol/hr/μl enzyme.
As for `Nc1ccn([C@@H]2O[C@H](CO)[C@@H](O)C2(F)F)c(=O)n1` [gemcitabine, 2′,2′-difluorodeoxycytidine], the “antitumor activity (in words)” value in [2] is “some activity”; in [9] it was “not active”; in [10], “inactive”. In addition, the IC50 is 7620 ± 590 nM with MOLT4/C8 cells (Molt4/C8, MOLT4/C8, +Dipyridamole 4 μg/ml); 8310 ± 1200 nM in the data set with MOLT4/C8 cells (Molt4/C8, MOLT4/C8, +NBMPR 100 μM); 460 ± 120 nM in the data set on MOLT4/C8 cells (Molt4/C8, MOLT4/C8, no transport inhibitor); 185000 ± 108000 nM in data set [3]; 310 ± 130 nM in the data set with THX cells (+Dipyridamole 4 μg/ml); 150 ± 50 nM with THX cells (+NBMPR 100 μM). Besides, the 50% inhibitory concentration (IC50) in the data set with THX cells (no transport inhibitor) worked out at 2.7 ± 0.7 nM; in the data set on C26-A cells it was 16 ± 4 nM; in the data set on A2780 cells, 1.5 ± 0.6 nM; in data set [6], 8800 ± 3600 nM; in the data set with MOLT4 cells (MOLT-4, MOLT4, +Dipyridamole 4 μg/ml), 610 ± 260 nM; with MOLT4 cells (MOLT-4, MOLT4, +NBMPR 100 μM) it was 820 ± 250 nM. In addition, the IC50 in the data set on MOLT4 cells (MOLT-4, MOLT4, no transport inhibitor) was 3 ± 3.3 nM; in [7], 20 ± 10 nM; in the data set with L1210/L5 cells it was 1.9 ± 0.6 nM; in the data set with LOX cells (+Dipyridamole 4 μg/ml), 610 ± 220 nM; with LOX cells (+NBMPR 100 μM), 1150 ± 60 nM; with LOX cells (no transport inhibitor), 4.7 ± 1 nM. Besides, the “decrease in sensitivity by dipyridamole” value with THX cells (4 μg/ml dipyridamole) came out at 115 fold; in the data set with MOLT4 cells (MOLT4, 4 μg/ml dipyridamole) it was 203 fold. Moreover, the “decrease in sensitivity by NBMPR” value was determined as 55 fold with THX cells (100 μM NBMPR) and 273 fold in the data set on MOLT4 cells (MOLT4, 100 μM NBMPR). For the same molecule, the Deaths is reported as 4/9 in [4], 7/7 in [5], 0/7 in data set [11] (setting [12]) and 5/7 in data set [11] (setting [13]). Further, the “dFdU formed when dCyd and gemcitabine were added simultaneously” value in data set [1] (500 μM each) is on record as 1,127 pmol/hr/μl enzyme. Further, the “deamination as substrate of dCDA” value in [1] is on record as 624 pmol/hr/μl enzyme. The same molecule gave an SGD in [8] of more than 6.25. The results for the “Weight loss (%)” value in data set [11] (setting [12]) and in data set [11] (setting [13]) were 0% and 1%, respectively. In addition, in [11] (setting [13]), the “Maximal T/C (%)” value is given as 8%. The “toxicity (in words)” value in data set [11] (Co6044 bearing mice, oral, at similar doses as the ip administration) is on record as “very toxic”.
